Assay results: ChEMBL document CHEMBL1154497, “Evaluating the potential of vacuolar ATPase inhibitors as anticancer agents and multigram synthesis of the potent salicylihalamide analog saliphenylhalamide” (Bioorg Med Chem Lett, 2008)

What was measured:
[1] = Growth inhibition of human HME50T cells at 100 nM; type: functional
[2] = Growth inhibition of human HME50 cells at 100 nM; type: cell-based
[3] = tested on: HepG2; assay: Cytotoxicity against human HepG2 cells expressing vacuolar ATPase; type: functional, cell-based
Outline: (§1)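 Cancer cell lines treated across a range of compound concentrations; the concentration inhibiting growth by 50% was calculated. IC50 given as average ± standard deviation of three experiments.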

[4] = tested on: SK-HEP1; assay: Cytotoxicity against human SKHEP1 cells expressing vacuolar ATPase; type: functional, cell-based; outline: as §1
[5] = tested on: HCT-116; assay: Cytotoxicity against human HCT116 cells expressing vacuolar ATPase; type: functional, cell-based; outline: as §1
[6] = tested on: HCT-15; assay: Cytotoxicity against human HCT15 cells expressing vacuolar ATPase; type: functional, cell-based; outline: as §1
[7] = tested on: HT-29; assay: Cytotoxicity against human HT-29 cells expressing vacuolar ATPase; type: functional, cell-based; outline: as §1
[8] = tested on: SW480; assay: Cytotoxicity against human SW480 cells expressing vacuolar ATPase; type: functional, cell-based; outline: as §1
[9] = tested on: SK-MEL-5; assay: Cytotoxicity against human SK-MEL-5 cells expressing vacuolar ATPase; type: functional, cell-based; outline: as §1
[10] = tested on: SK-MEL-28; assay: Cytotoxicity against human SK-MEL-28 cells expressing vacuolar ATPase; type: functional, cell-based; outline: as §1
[11] = tested on: A2058; assay: Cytotoxicity against human A2058 cells expressing vacuolar ATPase; type: functional, cell-based; outline: as §1
[12] = tested on: HOS; assay: Cytotoxicity against human HOS cells expressing vacuolar ATPase; type: functional, cell-based; outline: as §1
[13] = tested on: MG-63; assay: Cytotoxicity against human MG63 cells expressing vacuolar ATPase; type: functional, cell-based; outline: as §1
[14] = tested on: ASPC1; assay: Cytotoxicity against human AsPC1 cells expressing vacuolar ATPase; type: functional, cell-based; outline: as §1
[15] = tested on: PANC-1; assay: Cytotoxicity against human PANC1 cells expressing vacuolar ATPase; type: functional, cell-based; outline: as §1
[16] = tested on: MCF7; assay: Cytotoxicity against human MCF7 cells expressing vacuolar ATPase; type: functional, cell-based; outline: as §1
[17] = Cytotoxicity against human MCF7/DX cells expressing vacuolar ATPase; type: functional, cell-based
Outline: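 Doxorubicin-resistant MCF-7 subline, resistant to chemotherapeutics that are P-glycoprotein substrates. Cells treated across a range of compound concentrations; the concentration inhibiting growth by 50% was calculated. IC50 given as average ± standard deviation of three experiments.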

[18] = tested on: MDA-MB-231; assay: Cytotoxicity against human MDA-MB-231 cells expressing vacuolar ATPase; type: functional, cell-based; outline: as §1
[19] = tested on: NCI-H460; assay: Cytotoxicity against human NCI-H460 cells expressing vacuolar ATPase; type: functional, cell-based; outline: as §1
[20] = tested on: NCI-H1299; assay: Cytotoxicity against human NCI-H1299 cells expressing vacuolar ATPase; type: functional, cell-based; outline: as §1
[21] = tested on: A549; assay: Cytotoxicity against human A549 cells expressing vacuolar ATPase; type: functional, cell-based; outline: as §1
[22] = tested on: SK-MES-1; assay: Cytotoxicity against human SKMES1 cells expressing vacuolar ATPase; type: functional, cell-based; outline: as §1

**Q.** Which inhibition at 0.1 µM [1] does the source give for `CC/C=C\C=C/C(=O)N/C=C/C[C@H]1C[C@@H](O)[C@@H](C)C/C=C/Cc2cccc(O)c2C(=O)O1` [SALICYLIHALAMIDE A] here?
**A.** 75%

**Q.** And the inhibition at 0.1 µM [2]?
**A.** 60%

**Q.** For `C[C@H]1C/C=C/Cc2cccc(O)c2C(=O)O[C@@H](C/C=C/NC(=O)C#Cc2ccccc2)C[C@H]1O` [SALIPHENYLHALAMIDE], which IC50 [3] is on record?
**A.** 79.2 nM

**Q.** What about the IC50 [4] of the same compound?
**A.** 40.7 nM

**Q.** What about the IC50 [5] of the same compound?
**A.** 69.3 nM

**Q.** And the IC50 [6]?
**A.** 100 nM

**Q.** What about the IC50 [7] of the same compound?
**A.** 89.9 nM

**Q.** And the IC50 [8]?
**A.** 425 nM

**Q.** What about the IC50 [9] of the same compound?
**A.** 106 nM

**Q.** What about the IC50 [10] of the same compound?
**A.** 98.5 nM

**Q.** What about the IC50 [11] of the same compound?
**A.** 154 nM

**Q.** What about the IC50 [12] of the same compound?
**A.** 48.8 nM

**Q.** What about the IC50 [13] of the same compound?
**A.** 449 nM

**Q.** What about the IC50 [14] of the same compound?
**A.** 75.9 nM

**Q.** What about the IC50 [15] of the same compound?
**A.** 124 nM

**Q.** And the IC50 [16]?
**A.** 156 nM

**Q.** And the IC50 [17]?
**A.** 160 nM

**Q.** And the IC50 [18]?
**A.** 180 nM

**Q.** What about the IC50 [19] of the same compound?
**A.** 52.9 nM

**Q.** And the IC50 [20]?
**A.** 77.2 nM

**Q.** And the IC50 [21]?
**A.** 146 nM

**Q.** What about the IC50 [22] of the same compound?
**A.** 76.4 nM

**Q.** What about the inhibition at 0.1 µM [1] of the same compound?
**A.** 95%
